Shown are actives, neighbours in structure and some others; about 2% of the full set was active somewhere.
Hep lipid drop: inhibitors of hepatocyte lipid droplet formation, primary screen, imaging, high-throughput imaging, BODIPY stain. AML12 mouse hepatocytes, oleate lipid droplets. inhibition, % at 6.5 µM. hit rate 0.4% among 240,000. AID 1656, 2009;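 active = lipid droplet intensity inhibited by at least 50%, with more than 500 cells counted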
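Material – AML12 mouse liver cells · Also added – oleate loading, 100 µM · Compound dosing – 6.5 µM single-point dosing · Times – overnight treatment with compound plus oleate · Measured by – fluorescence imaging, 20x objective, two fields per well · Read-out – percent inhibition of filter-corrected integrated lipid droplet intensity per well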
B2AR ag: beta2AR agonists driving receptor internalization, primary screen, cell-based, FAP fluorogen, flow cytometry; Beta-2 adrenergic receptor (Homo sapiens), P07550; Am2.2-beta2AR cells; response, % (test concentration not listed); hit rate 0.43% among 340,000;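 active = response above a set limit, near 3 SD of response in nonfluorescent compounds, cut at about 42% in these data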
Target sequence (P07550 whole entry, looked up): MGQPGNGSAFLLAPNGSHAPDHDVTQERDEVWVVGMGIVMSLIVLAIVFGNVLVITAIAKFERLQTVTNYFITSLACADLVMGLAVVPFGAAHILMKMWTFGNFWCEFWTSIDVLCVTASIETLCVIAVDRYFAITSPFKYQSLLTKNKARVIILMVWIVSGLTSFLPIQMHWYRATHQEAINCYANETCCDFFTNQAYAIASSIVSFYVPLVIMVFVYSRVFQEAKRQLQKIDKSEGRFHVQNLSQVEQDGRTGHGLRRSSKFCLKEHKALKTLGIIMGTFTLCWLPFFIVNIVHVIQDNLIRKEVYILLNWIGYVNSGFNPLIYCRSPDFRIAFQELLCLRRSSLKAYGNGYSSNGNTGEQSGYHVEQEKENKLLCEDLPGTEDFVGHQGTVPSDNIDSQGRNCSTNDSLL
Arrestin-AP2 inh: inhibitors of beta-arrestin/AP2 binding, primary screen, biochemical, GPCR trafficking, flow cytometry; inhibition, % at 10 µM; hit rate 0.31% among 340,000; FITC-arrestin peptide / GST-AP2 beads; AP2 beta2 appendage carries R879A mutation;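 active = inhibition above a set limit, near 3 SD of compounds lacking own fluorescence, cut at about 54% in these data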;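 note: plate controls were DMSO wells for no effect and 5 µM unlabelled arrestin peptide for full effect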
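Test system: GST-tagged AP2 beta2-adaptin appendage (R879A) on 4 µm glutathione beads; also added: fluorescein-tagged arrestin peptide at 50 nM final; timing: 12 min plus 1 h, RT; signal: flow cytometry, FL1 (488/535 nm); read-out: percent drop in bead-associated FITC signal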
NTR1 agonist: agonists of human NTR1, primary screen, imaging, U2OS cells, beta-arrestin-GFP, high content | NTR1-U2OS beta-arrestin-GFP spot imaging, agonist mode | hit rate 0.17% among 330,000 | activation, % at 20 µM | Neurotensin receptor type 1 (Homo sapiens), P30989;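 active = activation at or above 40% of the spot to cytoplasm intensity ratio, with at least 20 cells analyzed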;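 note: 0% = DMSO without peptide and 100% = 100 nM NTR1 peptide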
GRK2 inh: compounds blocking aptamer binding on GRK2 – biochemical, human GRK2, bead flow cytometry, HTS, primary screen. AID 488847, 2010. FAM-aptamer displacement from GRK2. inhibition of aptamer binding, % at 10 µM. Beta-adrenergic receptor kinase 1 (Homo sapiens), P25098. hit rate 0.59% among 330,000;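 active = inhibition of aptamer binding above 40%, roughly 3 SD of noise, on plates passing a quality check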;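 note: median bead fluorescence of bound FAM aptamer so fluorescent compounds give negative values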
TAG inh: inhibitors of triacylglycerol accumulation, primary screen, cell-based, uHTS, fluorescence, H9c2; H9c2 cells, Nile Red lipid (TAG) fluorescence; cells loaded with 200 µM oleic acid; inhibition, % at 12.5 µM; hit rate 0.66% among 230,000; AID 651582, 2012;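 active = pattern-corrected inhibition of lipid staining of at least 50% with the nuclear-stain viability signal not falling by more than 50%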;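 note: 0% = DMSO wells and 100% = triacsin C control wells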
Lipid drop inh: hepatocyte lipid droplet accumulation inhibitors, confirmation, imaging, AML12 mouse hepatocytes, single concentration, high-content | inhibition, % at 5.2 µM | shares compounds with Hep lipid drop | AID 463183, 2010 | hit rate 65% among 870 | BODIPY lipid droplet imaging; droplets induced with 100 µM oleic acid;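 active = inhibition of lipid droplet metric at least 50%, with more than 300 cells in each of four replicates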;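 note: plate controls were DMSO with oleic acid for no effect and 5 µM Triacsin-C for full effect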
AML12 cytotox: AML12 hepatocyte cytotoxicity, counter-screen for hepatic lipid droplet formation project, imaging, DAPI nuclear morphology imaging | AID 463200, 2010 | z-score at 5 µM | AML12 mouse hepatocytes; hits give high values; cells fed 100 µM oleate overnight | hit rate 3% among 870 | shares compounds with Hep lipid drop; in the data active = z-score above about 6.3;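 note: compound exposure lasted overnight at 37 °C before fixation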
AML12 tox conf: AML12 hepatocyte cytotoxicity, confirmation, cytotoxicity control for hepatic lipid droplet formation project, cell-based, single concentration; cytotoxicity, % at 50 µM; shares compounds with Hep lipid drop; AML12 mouse hepatocyte viability, ATP luminescence; cells loaded with 100 µM oleic acid; 530 tested, under 10 active; AID 463219, 2010;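 active = cytotoxicity above 50% in each of four replicates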;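 note: compound exposure lasted overnight at 37 °C before the ATP read; 0% = DMSO-treated cells and 100% = wells with no cells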
An asterisk follows results filed as active.

What do the screens show for `CCSC(=O)N(CC)CC(=O)Nc1c(CC)cccc1CC`?
Hep lipid drop: 56*; B2AR ag: 4; Arrestin-AP2 inh: 10; NTR1 agonist: -1; GRK2 inh: 2; TAG inh: 38; Lipid drop inh: 87*; AML12 cytotox: -0.63; AML12 tox conf: 6

How did O=C(CSCC(=O)N1CCCc2ccccc21)Nc1nc(-c2ccccc2)cs1 do in these assays?
Hep lipid drop: 69*; B2AR ag: 1; Arrestin-AP2 inh: -19; NTR1 agonist: 4; GRK2 inh: 0; TAG inh: 20; Lipid drop inh: 90*; AML12 cytotox: -0.078; AML12 tox conf: 24

What do the screens show for `CCN(CC)c1ccc(C(=O)NNC(=O)CCNC(=O)c2ccccc2)cc1`?
B2AR ag: 1; Arrestin-AP2 inh: -2; NTR1 agonist: 4; GRK2 inh: 0; TAG inh: 12

Results for NS(=O)(=O)c1ccc(NC(=O)CSc2ccccc2)cc1 ?
Hep lipid drop: 6; B2AR ag: 0; Arrestin-AP2 inh: -4; NTR1 agonist: -1; GRK2 inh: 0

Results for COc1ncccc1C(=O)NC1CCCc2c1cnn2-c1ccc(C)c(C)c1 (configuration not stated) ?
Hep lipid drop: 58*; B2AR ag: 2; Arrestin-AP2 inh: 6; NTR1 agonist: 1; GRK2 inh: 9; Lipid drop inh: 92*; AML12 cytotox: -0.4; AML12 tox conf: -1

What do the screens show for `CN(C)S(=O)(=O)c1cccc(NC(=O)CC23CC4CC(CC(C4)C2)C3)c1`?
Hep lipid drop: 84*; B2AR ag: -3; Arrestin-AP2 inh: 33; NTR1 agonist: -1; GRK2 inh: 0; TAG inh: 9; Lipid drop inh: 24; AML12 cytotox: -0.17

Results for Cc1cccc(NC(=O)Nc2nnc([C@H]3C[C@H](O)[C@@H](CO)O3)s2)c1 ?
TAG inh: 13

Results for COc1ccc(Br)cc1CN(C)CC(=O)NCCc1ccccc1 ?
Hep lipid drop: -10; B2AR ag: -7; Arrestin-AP2 inh: 31; NTR1 agonist: 6; GRK2 inh: 0; TAG inh: -11

How did COc1ccc(C[C@H]2c3cc(O)c(OC)cc3CC[N+]2(C)[O-])cc1O (some centres not stated) do in these assays?
Hep lipid drop: -2; B2AR ag: 0; Arrestin-AP2 inh: -2; NTR1 agonist: 2; GRK2 inh: 1; TAG inh: 8

Results for COc1cc2c(C(=O)N3CCN(C)CC3)c(C)n(-c3ccccc3)c2cc1Br ?
B2AR ag: -2; Arrestin-AP2 inh: -10; NTR1 agonist: 4; GRK2 inh: 0

Results for COc1cc(CNc2ccc3[nH]c(=O)[nH]c3c2)ccc1OCc1ccc(Cl)cc1 ?
Hep lipid drop: 1; B2AR ag: 5; Arrestin-AP2 inh: -9; NTR1 agonist: 6; GRK2 inh: 1

Assay outcomes as filed in PubChem.
